Shown are actives, neighbours in structure and some others; about 1.9% of the full set was active somewhere.
ADAM17 inh: inhibits human ADAM17. P78536. recombinant ADAM17, EDANS/DABCYL FRET peptide cleavage. inhibition, % at 6.95 µM. 0.83% of 370,000 active;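 active means inhibition above the mean of compounds lying between control limits plus 3 SD, set per campaign, cut at about 8.5% in these data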;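 further: 0% = DMSO-only wells as the low control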
SENP1 inh: inhibitors of human SENP1 SUMO protease catalytic domain | Q9P0U3 | recombinant SENP1 catalytic domain, CyPet-SUMO1-YPet FRET cleavage | inhibition, % at 10 µM | 0.21% of 360,000 active | AID 624204;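 active means inhibition at least 30% at 10 µM, raw YFP signal under a set limit, fluorescence ratio 0.5 to 1.5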;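 further: 0% = enzyme with DMSO and 100% = no enzyme wells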
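Compound: 10 µM single point, 0.5% DMSO; Test system: hSENP1 catalytic domain, recombinant; Timing: 50 min reaction at room temperature; Technique: FRET, CFP and YFP emission; Control set: no-enzyme wells low, DMSO-plus-enzyme wells high control.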
FAS-TE inh: FAS thioesterase (human) inhibition. P49327. recombinant FAS-TE, OMFH fluorogenic substrate, fluorescence endpoint. inhibition, % at 15 µM. 0.67% of 360,000 active. AID 602261;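 active means compounds whose normalised, plate-corrected inhibition of enzyme fluorescence in the single-dose primary screen is 50% or more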;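 further: 0% = DMSO with enzyme and 100% = substrate without enzyme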
ADAM10 inh: inhibits human ADAM10; O14672; recombinant ADAM10, EDANS/DABCYL FRET peptide cleavage, 3 h; 0.62% of 370,000 active; inhibition, % at 7 µM; AID 720582;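 active means inhibition above a per-campaign cutoff equal to the mean of compounds falling between control-based bounds plus 3 SD, cut at about 20% in these data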;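 further: 0% = DMSO wells while the 100% control is not disclosed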
Target sequence (O14672 214-748 limits assumed): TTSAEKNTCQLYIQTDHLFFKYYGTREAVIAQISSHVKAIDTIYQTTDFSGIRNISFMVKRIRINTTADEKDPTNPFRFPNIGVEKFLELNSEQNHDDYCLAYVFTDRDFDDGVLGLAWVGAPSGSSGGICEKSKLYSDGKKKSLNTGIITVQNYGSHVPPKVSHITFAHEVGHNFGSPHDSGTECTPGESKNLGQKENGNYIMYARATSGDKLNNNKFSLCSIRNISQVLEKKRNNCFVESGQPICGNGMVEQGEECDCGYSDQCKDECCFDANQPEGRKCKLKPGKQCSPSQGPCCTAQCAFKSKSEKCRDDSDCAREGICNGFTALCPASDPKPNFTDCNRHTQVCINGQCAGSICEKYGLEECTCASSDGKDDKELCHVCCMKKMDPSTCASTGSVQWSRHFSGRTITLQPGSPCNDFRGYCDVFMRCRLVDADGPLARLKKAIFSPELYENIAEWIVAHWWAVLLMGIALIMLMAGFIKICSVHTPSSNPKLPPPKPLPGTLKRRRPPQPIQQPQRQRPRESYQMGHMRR
SENP1 inh conf: confirmation of human SENP1 SUMO protease inhibitors; shares compounds with SENP1 inh; recombinant SENP1, CyPet-SUMO1-YPet FRET cleavage; inhibition, % at 10 µM; 34% of 520 active; AID 651678; in the data active means inhibition mostly above about 35%, no sharp cut-off; inactive means mostly below about 32%;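 further: 0% = enzyme with DMSO and 100% = no enzyme control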
SENP1 kinetic: SENP1 (human) inhibition, kinetic confirmation; shares compounds with SENP1 inh; recombinant SENP1, CyPet-SUMO1-YPet FRET kinetic cleavage; inhibition, % at 10 µM; 26% of 520 active; AID 651690; in the data active means inhibition mostly above about 32%, no sharp cut-off; inactive means mostly below about 29%;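 further: 0% = DMSO with enzyme and 100% = no enzyme substrate only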
Numbers without * were called inactive.

`Cc1cccc(NC(=O)CN2C(=O)S/C(=C\c3ccc(O)c([N+](=O)[O-])c3)C2=O)c1` gave ADAM17 inh 5, SENP1 inh 3, FAS-TE inh 7 and ADAM10 inh 8.
For COc1ccccc1CCn1cnc(-c2ccc(Br)cc2)c1CC(C)C the results were ADAM17 inh 3 and ADAM10 inh 6.
`C[C@H]1C2CC(OC(=O)Nc3cccc(Cl)c3)C(C2)[C@H]2CCCCN21` (some centres not stated) gave ADAM17 inh -7 and ADAM10 inh -5.
Screening O=C(NCCc1ccccc1)OCc1cn(Cc2ccccc2C(F)(F)F)nn1 returned ADAM17 inh 3 and ADAM10 inh 1.
For Clc1cccc(Cl)c1C[n+]1ccc2ccccc2c1 the results were ADAM17 inh -11, SENP1 inh 68*, FAS-TE inh -8, ADAM10 inh -34, SENP1 inh conf 7 and SENP1 kinetic 13.
Screening CCOC(=O)[C@]12CCCCC/C=C\1N(Cc1ccc(OC)cc1)C(=O)[C@H]2CC(=O)NCC12CC3CC(CC(C3)C1)C2 returned ADAM17 inh 3 and ADAM10 inh 8.
Screening O=C(C[n+]1cccc2ccccc21)c1ccc(Br)cc1 returned ADAM17 inh -7, SENP1 inh 57*, FAS-TE inh -4, ADAM10 inh -21, SENP1 inh conf 5 and SENP1 kinetic 11.
O=C(O)CCCn1c(O)c(C=C2N=c3ccccc3=N2)sc1=S was read as ADAM17 inh -12, SENP1 inh -15, FAS-TE inh -8 and ADAM10 inh -26.
Screening CCCCN1C[C@H](c2ccc(OC)cc2)[C@@H](CC(=O)Nc2ccc(OC)cc2)C1=O returned ADAM17 inh -5, SENP1 inh 1, FAS-TE inh -3 and ADAM10 inh -18.
Cn1c(/C(C#N)=C(\O)c2ccc([N+](=O)[O-])s2)nc2ccccc21 was read as ADAM17 inh -6, SENP1 inh 46*, FAS-TE inh -7, ADAM10 inh -11, SENP1 inh conf 11 and SENP1 kinetic 12.
For COc1ccc2sc(/C=C/c3ccccc3O)[n+](C)c2c1 the results were ADAM17 inh 1, SENP1 inh 39*, FAS-TE inh -8, ADAM10 inh -3, SENP1 inh conf 58* and SENP1 kinetic 40*.
`CCN(CC)S(=O)(=O)c1cc([N+](=O)[O-])ccc1N=Nc1c(O)[nH]c2ccccc12` gave ADAM17 inh 0, SENP1 inh 46*, FAS-TE inh -7, ADAM10 inh 7, SENP1 inh conf 4 and SENP1 kinetic 3.
Cc1ccc(-c2ccc(SCC(=O)N3CCN(c4ccccc4)CC3)nn2)cc1 was read as ADAM17 inh -1, SENP1 inh 32*, FAS-TE inh -10, ADAM10 inh 1, SENP1 inh conf 9 and SENP1 kinetic 13.
Screening Cc1cccc(NC(=O)c2ccc(NCCc3ccccc3)c([N+](=O)[O-])c2)c1 returned ADAM17 inh 1, SENP1 inh 86*, FAS-TE inh -12, ADAM10 inh 6, SENP1 inh conf 15 and SENP1 kinetic 8.
`Cc1ccc(C(=O)C[n+]2cccc3ccccc32)cc1` gave ADAM17 inh -6, SENP1 inh 30*, FAS-TE inh -22, ADAM10 inh -22, SENP1 inh conf 14 and SENP1 kinetic 16.
For C=CCN(CC#Cc1ccccc1)Cc1ccc2c(c1)OCO2 the results were ADAM17 inh -3 and ADAM10 inh -1.
Screening O=C1NC(=S)N/C1=C/c1cccc([N+](=O)[O-])c1O returned ADAM17 inh -3, SENP1 inh 40*, FAS-TE inh -5, ADAM10 inh -1, SENP1 inh conf 28 and SENP1 kinetic 15.
Screening CC(C)C[C@H]1COc2ccc(Cl)cc2S(=O)(=O)N1Cc1cn(Cc2ccc(C(F)(F)F)cc2)nn1 returned ADAM17 inh -1 and ADAM10 inh -5.
For Cn1ncc(N=Cc2ccccc2O)c1C(=O)Nc1ccccc1 the results were ADAM17 inh -2, SENP1 inh 37*, FAS-TE inh 7, ADAM10 inh -2, SENP1 inh conf 18 and SENP1 kinetic 28.

Screens: PubChem, several laboratories
